The list is not random: actives were taken first. Their share in the collection is about 1.9%.
NadD block: inhibitors of S. aureus NadD, primary screen, biochemical, colorimetric, uHTS. 360,000 compounds, 0.78% hits. purified NadD enzyme, colorimetric absorbance read-out. Nicotinate-nucleotide adenylyltransferase NadD (Staphylococcus aureus N315). inhibition, % at 20 µM; in the data active = inhibition above about 26%
Pemphigus Ab inh: inhibitors of pemphigus antibody binding to DSG3, primary screen, biochemical, bead-based, flow cytometry, scFv-GFP; 310,000 compounds, 0.48% hits; DSG3-coupled beads, scFv-anti-DSG3-GFP binding; active compounds read low; binding (percent of control), % at 10 µM;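 active = binding more than 3 SD below its plate's average and above zero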;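 also: hits lower antibody fragment binding to DSG3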
Tb MetRS inh: T. brucei MetRS inhibitors, primary screen, biochemical, luminescence | methionyl-tRNA synthetase (Trypanosoma brucei brucei) | AID 624268, 2012 | 360,000 compounds, 0.4% hits | purified T. brucei MetRS, ATP depletion, Kinase-Glo luminescence | inhibition, % at 11.9 µM;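 active = inhibition above a per-plate cutoff of the control wells' mean inhibition plus 3 SD, cut at about 5.5% in these data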
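Dosing: 11.9 µM single point; system: parasite MetRS enzyme; technique: luminescence of leftover ATP; times: 15 min enzyme-compound preincubation, 2 h reaction, 10 min detection, 25 °C; replicates: each compound tested once; read-out basis: percent inhibition relative to median high and low control wells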
core dimer inh: inhibitors of HCV core protein dimerization, primary screen, biochemical, TR-FRET, high-throughput. 300,000 compounds, 0.33% hits. TR-FRET GST/Flag-core106 dimerization, 1536-well. inhibition, % at 5 µM;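 active = inhibition above the mean of all tested compounds plus 3 SD, set per screening campaign, cut at about 45% in these data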
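System – GST-tagged and Flag-tagged HCV core protein residues 1-106 · Repeats – one well for each compound · Technique – TR-FRET 671 and 617 nm emission · Doses – one concentration, 5 µM, in 0.5% DMSO · Times – 4 h, 22.5 °C incubation · Also added – Eu donor and XL665 acceptor anti-tag antibodies · Measure – percent inhibition of core106 dimerization signal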
Rce1 inh: yeast Rce1p protease inhibitors, primary screen, biochemical, fluorescence, cell-free homogeneous; 290,000 compounds, 0.27% hits; calls only; AID 2563, 2010; yeast membranes, quenched prenylated peptide cleavage fluorescence;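 active = fall in fluorescence gain of 50% or more versus controls, with final raw signal at or below 3038400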
TbMetRS confirm: T. brucei MetRS inhibitors, confirmation, biochemical, luminescence; 1,400 compounds, 93% hits; inhibition, % at 11.9 µM; T. brucei MetRS enzyme, luminescence (ATP depletion); shares compounds with Tb MetRS inh; in the data active = inhibition above about 7%
Jurkat cytotox: Jurkat T cell cytotoxicity, cytotoxicity control for T. brucei MetRS inhibitor project, luminescence, high throughput; inhibition, % at 8.3 µM; AID 624413, 2012; 1,400 compounds, 12% hits; Jurkat cells viability, ATP luminescence; shares compounds with Tb MetRS inh; in the data active = inhibition above about 15%
TbMetRS FP orth: T. brucei MetRS inhibitors, orthogonal assay for T. brucei MetRS inhibitor project, biochemical, fluorescence polarization. purified T. brucei MetRS. AID 651607, 2012. shares compounds with Tb MetRS inh. 1,400 compounds, 44% hits. inhibition, % at 11.9 µM; in the data active = inhibition above about 17%
Hits are given with their value; 0 = inactive; - = not tested or not shown.

SMILES | NadD block | Pemphigus Ab inh | Tb MetRS inh | core dimer inh | Rce1 inh | TbMetRS confirm | Jurkat cytotox | TbMetRS FP orth
COc1ccc(C(=O)Nc2ccc(-c3n[nH]c(=S)o3)cc2)cc1OC | 0 | 0 | 0 | 0 | 0 | - | - | -
O=C(O)c1ccc(C[n+]2c(-c3ccccc3)csc2Nc2ccccc2)cc1 | 0 | 0 | 0 | 0 | 0 | - | - | -
NC(N)=NS(=O)(=O)c1ccc(NC(=S)NC(=O)c2ccncc2)cc1 | 0 | - | 0 | 0 | 0 | - | - | -
O=C(CSc1nc2ccc(Cl)cc2[nH]1)c1c[nH]c2ccccc12 | 0 | - | 15.2 | 0 | 0 | 20.4 | 0 | 25.4
O=C(Cc1ccc(Cl)cc1)Nc1ccc(Br)cc1 | 0 | 0 | 6.1 | 0 | 0 | 10.9 | 0 | 0
COc1ccc(-c2cn3ccccc3n2)cc1 | 0 | 0 | 0 | 0 | 0 | - | - | -
CCCCNc1nc2ccccc2[nH]1 | 0 | 0 | 8.0 | 0 | 0 | 14 | 0 | 0
CCC(=O)N(Cc1ccco1)c1nc(-c2ccc(OC)cc2)cs1 | 0 | 0 | 0 | 0 | 0 | - | - | -
Cc1cc(NC(=O)CCNS(=O)(=O)c2cc(Br)cnc2N)ccc1Br | 0 | 0 | 30.9 | 0 | 0 | 47.4 | 0 | 29.3
Cn1c(COc2ccc(Cl)cc2Cl)nnc1SCC(=O)NCC1CCCO1 (configuration not stated) | 0 | 0 | 6.0 | 0 | 0 | 17 | 0 | 0
CC(C)(C)N(Cc1ccccc1)C(=O)c1cc2ccccc2o1 | 0 | 0 | 0 | 0 | 0 | - | - | -
Cc1cccc(CSCCNC(=O)Nc2ccccc2)c1 | 0 | 0 | 15.5 | 0 | 0 | 24.4 | 0 | 0
O=C(CSc1nc2ccccc2[nH]1)Nc1ccc(F)c(F)c1 | 0 | 0 | 36.4 | 0 | 0 | 51.0 | 0 | 26.0
COc1ccc(C(=O)NCCCNC(=O)c2cccnc2)cc1Br | 0 | 0 | 0 | 0 | 0 | - | - | -
COc1ccc(OC)c(C2C(C#N)=C(N)Oc3cc(C)n(Cc4ccccn4)c(=O)c32)c1 (configuration not stated) | 0 | 0 | 89.0 | 0 | 0 | 14.8 | 0 | 0
NC(=O)c1sc2nc3c(c(-c4cccnc4)c2c1N)CCC3 | 0 | 0 | 0 | 0 | 0 | - | - | -
Cc1cccc(CNC(=O)CCn2ccc3cc(S(=O)(=O)N4CCCC4)ccc32)c1 | 0 | 0 | 0 | 0 | 0 | - | - | -
CC(Sc1nnc(-c2ccc(Cl)cc2)n1C)C(N)=O (configuration not stated) | 0 | 0 | 0 | 0 | - | - | - | -
CC(=O)c1ccc(N2CCN(Cc3cc(=O)n4c(-c5ccccc5)csc4n3)CC2)cc1 | 0 | 0 | 0 | - | - | - | - | -
Cc1[nH]c2ccccc2c1C(=O)C(=O)N1CCN(c2ccccc2)CC1 | 0 | 0 | 12 | 0 | 0 | 19 | 0 | 0
O=C(Nc1ccc(Cl)cc1)Nc1cc(S(=O)(=O)N2CCOCC2)ccc1N1CCCC1 | 0 | 0 | 38 | 0 | 0 | 60 | 0 | 35
Clc1ccc(OCc2nnc3n2CCCCC3)c(Cl)c1 | 0 | 0 | 16.2 | 0 | 0 | 35.7 | 0 | 17.7
